UHRF1 MBD2 ctr: human UHRF1 methylated DNA binding inhibitors; Q96T88; UHRF1 binding to methylated oligo, TR-FRET; inhibition, % at 4.4 µM; hit rate 0.75% among 370,000;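 note: UHRF1 SRA domain binding a hemimethylated CpG hairpin DNA probe; 0% = median of test compound wells and 100% = reference inhibitor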
LEDGF integ inh: blocks HIV-1 LEDGF/p75-dependent DNA integration; inhibition, % at 3.7 µM; hit rate 0.64% among 370,000; TR-FRET IN-LEDGF/p75 DNA integration, Eu/Cy5;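 active = inhibition above the screen-wide mean plus 3 SD, cut at about 13% in these data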;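 note: signal is the Cy5 over europium emission ratio at 671 and 618 nm; 0% = plate median of compound wells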
Rin1 Abl inh: inhibitors of human Rin1-Abl protein interaction; TR-FRET Rin1/Abl binding, biochemical; inhibition, % at 7.35 µM; hit rate 0.4% among 360,000; AID 588664; in the data active = inhibition above about 5%, passing the limit was not always enough
MBD2 DNA inh: blocks human MBD2 binding to methylated DNA; Q9UBB5; TR-FRET, MBD2 binding to methylated oligonucleotide; inhibition, % at 4.4 µM; hit rate 0.31% among 370,000; in the data active = inhibition above about 13%
TDP2 absorb: TDP2 (human) inhibition, absorbance primary screen; inhibition, % at 12.8 µM; hit rate 0.34% among 370,000; recombinant TDP2, T5PNP hydrolysis, p-nitrophenol absorbance 415 nm;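 active = inhibition above the mean of all tested compounds plus 3 SD, set per campaign, cut at about 25% in these data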;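 note: 0% = DMSO with enzyme and 100% = buffer with substrate but no TDP2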
Target sequence (O95551 whole entry, looked up): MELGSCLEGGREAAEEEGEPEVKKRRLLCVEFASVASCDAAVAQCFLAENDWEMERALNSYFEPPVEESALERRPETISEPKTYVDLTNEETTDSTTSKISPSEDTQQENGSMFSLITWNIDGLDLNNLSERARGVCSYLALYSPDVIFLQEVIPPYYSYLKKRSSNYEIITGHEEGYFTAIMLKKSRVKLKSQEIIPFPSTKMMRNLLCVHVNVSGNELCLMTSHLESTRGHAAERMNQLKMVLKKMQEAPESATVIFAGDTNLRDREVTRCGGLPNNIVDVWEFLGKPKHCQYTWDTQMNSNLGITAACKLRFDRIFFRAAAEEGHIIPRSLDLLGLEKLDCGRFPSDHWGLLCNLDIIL
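Material: recombinant human TDP2; quantity: TDP2 enzyme at 120 nM final; medium: Tris-HCl pH 7.5 with MgCl2; compound: single concentration, 12.8 µM nominal, with 1% DMSO; incubation: 2 h enzyme incubation at 37 °C; signal: epi absorbance; measure: percent inhibition; benchmarks: high control without enzyme, low control DMSO plus TDP2; repeats: singlicate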
UHRF1 DNA bind: counter-screen for MBD2 inhibitors: human UHRF1 methylated DNA binding inhibitors; inhibition, % at 4.4 µM; shares compounds with MBD2 DNA inh; UHRF1 binding to methylated oligonucleotide, TR-FRET; AID 720530; hit rate 25% among 1,000;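 note: UHRF1 SRA domain binding a labeled hemimethylated CpG hairpin DNA; 0% = vehicle only and 100% = reference inhibitor with vehicle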
MBD2 confirm: confirmation of human MBD2-DBD methylated oligonucleotide binding inhibitors; TR-FRET MBD2-DBD binding to methylated oligonucleotide; hit rate 26% among 1,000; shares compounds with MBD2 DNA inh; inhibition, % at 4.4 µM; in the data active = inhibition above about 14%
Numbers without * were called inactive. Hits are enriched below; roughly 1.9% of the tested compounds scored in any of these assays. Cut-off read from the data, not from the text of the source, unless noted: active = inhibition above about 21%; inactive = the rest.

What do the screens show for `C/C=C/C(=O)Nc1cccc(C2=NOC3(C2)C[C@@H](C(N)=O)N(C(=O)c2cc([N+](=O)[O-])cc([N+](=O)[O-])c2)C3)c1` (some centres not stated)?
UHRF1 MBD2 ctr: 3; LEDGF integ inh: -1; Rin1 Abl inh: 0; MBD2 DNA inh: 16*; TDP2 absorb: 6; UHRF1 DNA bind: 2; MBD2 confirm: 3

Results for O=C(CCc1ccncc1)N1CCCC(Nc2ccc(F)cc2)C1 (configuration not stated) ?
UHRF1 MBD2 ctr: 0; LEDGF integ inh: 1; Rin1 Abl inh: 4; MBD2 DNA inh: -7; TDP2 absorb: -13

What do the screens show for `O=C(CCc1ccccc1)N[C@H]1[C@H](OCc2ccccc2)CCC[C@@]12C(=O)N(Cc1ccccc1)c1ccc(-c3ccsc3)cc12`?
UHRF1 MBD2 ctr: 17; LEDGF integ inh: 2; MBD2 DNA inh: 15*; TDP2 absorb: 3; UHRF1 DNA bind: 15; MBD2 confirm: 9

Results for COc1cccc(NC(=O)Nc2c(-c3ccc(C)cc3)nc3ncccn23)c1 ?
UHRF1 MBD2 ctr: 2; LEDGF integ inh: -4; MBD2 DNA inh: -8; TDP2 absorb: 13

Results for O=C(NCc1ccccn1)c1c(-c2ccccc2)sc2ccccc12 ?
UHRF1 MBD2 ctr: 22*; LEDGF integ inh: -3; Rin1 Abl inh: 2; MBD2 DNA inh: 16*; TDP2 absorb: -5; UHRF1 DNA bind: 10; MBD2 confirm: 7

What do the screens show for `CC(C)(C)c1ccc(-c2nnc(SCC(=O)c3ccc([N+](=O)[O-])cc3)n2-c2ccc(Cl)cc2)cc1`?
UHRF1 MBD2 ctr: -1; LEDGF integ inh: -1; MBD2 DNA inh: 1; TDP2 absorb: 0

How did Cn1nnnc1SCC(=O)N1CCCCC1 do in these assays?
UHRF1 MBD2 ctr: 20; LEDGF integ inh: -1; Rin1 Abl inh: 0; MBD2 DNA inh: 8; TDP2 absorb: 0

What do the screens show for `C/C(=N\NS(=O)(=O)c1ccc(Br)cc1)c1ccncc1`?
UHRF1 MBD2 ctr: 0; LEDGF integ inh: 1; Rin1 Abl inh: 0; MBD2 DNA inh: 0; TDP2 absorb: -10

Results for CCC[C@H]1[C@@H](OC(=O)NCc2ccc(Cl)cc2)CC[C@@]23CCCN2C(=O)CCC[C@@H]13 ?
UHRF1 MBD2 ctr: 0; LEDGF integ inh: -1; MBD2 DNA inh: 4; TDP2 absorb: 4

How did CC(C)(C)n1nnnc1C(c1ccc(C(F)(F)F)cc1)N(Cc1ccc(F)cc1)Cc1ccco1 (configuration not stated) do in these assays?
UHRF1 MBD2 ctr: 4; LEDGF integ inh: 0; Rin1 Abl inh: 6; MBD2 DNA inh: 18*; TDP2 absorb: -11; UHRF1 DNA bind: 9; MBD2 confirm: 1

How did Cc1ccc(S(=O)(=O)N2CCOCC2)cc1C(=O)OCC(=O)NCc1ccc2c(c1)OCO2 do in these assays?
UHRF1 MBD2 ctr: 33*; LEDGF integ inh: -3; Rin1 Abl inh: 0; MBD2 DNA inh: 16*; TDP2 absorb: 5; UHRF1 DNA bind: 6; MBD2 confirm: 2

Results for CCOC(=O)C1=C(COC(=O)c2cccnc2Cl)NC(=O)NC1C (configuration not stated) ?
UHRF1 MBD2 ctr: -2; LEDGF integ inh: 6; Rin1 Abl inh: 1; MBD2 DNA inh: 19*; TDP2 absorb: 0; UHRF1 DNA bind: 2; MBD2 confirm: 3

Results for CCCC/C=C1/[C@@H](c2ccc(Cl)cc2)N(Cc2ccc3c(c2)OCO3)C2=N[C@@H](c3ccccc3)CC(=O)N21 ?
UHRF1 MBD2 ctr: -1; LEDGF integ inh: -2; MBD2 DNA inh: -1; TDP2 absorb: 1

What do the screens show for `COC(=O)[C@]12C[C@H](CC(=O)NCc3ccc(C)o3)C(=O)N(Cc3ccccc3)C1=C[C@H](COCc1ccccc1)O[C@@H]2C`?
UHRF1 MBD2 ctr: 0; LEDGF integ inh: -4; MBD2 DNA inh: -2; TDP2 absorb: -1

Results for C=Cc1c(C)c2cc3[nH]c(cc4nc(cc5nc(cc1[nH]2)C(C)=C5CCC(=O)O)C(CCC(=O)O)=C4C)c(C)c3C=C ?
UHRF1 MBD2 ctr: 75*; LEDGF integ inh: 85*; Rin1 Abl inh: 5; MBD2 DNA inh: 47*; TDP2 absorb: 13; UHRF1 DNA bind: 97*; MBD2 confirm: 67*

What do the screens show for `C=C(C)C(=O)Nc1cccc(C2=NOC3(C2)C[C@@H](C(N)=O)N(C(=O)CC(c2ccccc2)c2ccccc2)C3)c1` (some centres not stated)?
UHRF1 MBD2 ctr: 63*; LEDGF integ inh: 3; Rin1 Abl inh: 1; MBD2 DNA inh: 26*; TDP2 absorb: 2; UHRF1 DNA bind: 60*; MBD2 confirm: 42*

What do the screens show for `COc1ccccc1N1CCN(S(=O)(=O)c2ccc3c(c2)CCC(=O)N3)CC1`?
UHRF1 MBD2 ctr: -3; LEDGF integ inh: 1; MBD2 DNA inh: 1; TDP2 absorb: -1

What do the screens show for `O=C(c1cc(COc2ccc(F)cc2F)on1)N1CCCC(c2ccccc2)C1` (configuration not stated)?
UHRF1 MBD2 ctr: 25*; LEDGF integ inh: 5; Rin1 Abl inh: 0; MBD2 DNA inh: 15*; TDP2 absorb: -8; UHRF1 DNA bind: 4; MBD2 confirm: 2

How did CCOC(=O)[C@@]12CCCC=C1N(CCc1ccc(Cl)cc1)C(=O)[C@H]2CC(=O)N1CCCC1 do in these assays?
UHRF1 MBD2 ctr: 2; LEDGF integ inh: 0; MBD2 DNA inh: 2; TDP2 absorb: 1

How did O=C(CCc1ccccc1)N[C@H]1[C@@H](OC(=O)c2cccnc2)CCC[C@]12C(=O)N(Cc1ccccc1)c1ccccc12 do in these assays?
UHRF1 MBD2 ctr: 18; LEDGF integ inh: 3; MBD2 DNA inh: 17*; TDP2 absorb: 1; UHRF1 DNA bind: 9; MBD2 confirm: 8

What do the screens show for `O=C(C1=C(O)C(=O)N(CCN2CCOCC2)C1c1ccc(Cl)cc1)c1cc2ccccc2o1` (configuration not stated)?
UHRF1 MBD2 ctr: -2; LEDGF integ inh: 1; Rin1 Abl inh: -5; MBD2 DNA inh: 16*; TDP2 absorb: 14; UHRF1 DNA bind: 6; MBD2 confirm: -2

How did COc1ccc(COC[C@H](C)N2C[C@@H](C)[C@H](CN(C)S(=O)(=O)c3ccc(F)cc3)OCCCC[C@H](C)Oc3ccc(NC(=O)Nc4ccccc4)cc3C2=O)cc1 do in these assays?
UHRF1 MBD2 ctr: 4; LEDGF integ inh: -1; MBD2 DNA inh: 2; TDP2 absorb: 4

Results for COC(=O)CSc1nc(COc2ccccc2)nc2ccccc12 ?
UHRF1 MBD2 ctr: 1; LEDGF integ inh: -1; Rin1 Abl inh: 1; MBD2 DNA inh: 1; TDP2 absorb: -11

How did CCOc1cc(/C=N/n2cnnc2)ccc1OS(=O)(=O)c1ccc(C)cc1 do in these assays?
UHRF1 MBD2 ctr: 5; LEDGF integ inh: -6; Rin1 Abl inh: 0; MBD2 DNA inh: 14*; TDP2 absorb: -8; UHRF1 DNA bind: 7; MBD2 confirm: 2

What do the screens show for `COC(=O)c1cc(-c2ccc(F)c(Cl)c2)c(=O)n2c1CCC2`?
UHRF1 MBD2 ctr: 0; LEDGF integ inh: 8; MBD2 DNA inh: -6; TDP2 absorb: -5

Results for CCN(CC)CCCNc1nc2cc(OC)c(OC)cc2c2nc(-c3ccccc3)nn12 ?
UHRF1 MBD2 ctr: 35*; LEDGF integ inh: 1; Rin1 Abl inh: 4; MBD2 DNA inh: 35*; TDP2 absorb: 3; UHRF1 DNA bind: 56*; MBD2 confirm: 57*

Compound activity deposited in PubChem by The Scripps Research Institute Molecular Screening Center.
